# Screens as filed in PubChem BioAssay.
# An excerpt weighted towards active compounds, which were near 4% of everything screened.
# FGF22 binding: binders of human FGF22 protein, primary screen, FGF22 synaptogenesis inhibitor project, biophysical, thermal shift, single point. Fibroblast growth factor 22 (Homo sapiens), Q9HCT0. recombinant FGF22 thermal shift, SYPRO orange fluorescence; percent of sucrose octasulfate shift, DMSO zero. activity (Tm shift, normalised), % at 9.99 µM. hit rate 1.5% among 340,000. AID 651658, 2012;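 active means mean Tm shift, scaled 0 neutral to 100 positive control, at about 1.3% or above, every replicate too, limit read from the data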
# Statin myotox sup: suppressors of statin myotoxicity in C2C12 myotubes, primary screen, cell-based, single point, plate reader | hit rate 0.78% among 330,000 | AID 602340, 2012 | C2C12 myotubes + simvastatin, ATP luminescence, 48 h; scaled: DMSO 0, geranylgeraniol control 100 | rescue of ATP level, % at 7.49 µM;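 active means mean ATP rescue above about 67%, or every replicate alone reaching that limit, limit read from the data, passing the limit was not always enough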;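 further: myotubes were challenged with 10 µM simvastatin during compound exposure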
# SIRT5 block: SIRT5 desuccinylase inhibitors, primary screen, biochemical, fluorescence imaging, single point, set 5; hit rate 1.1% among 330,000; NAD-dependent protein deacylase sirtuin-5, mitochondrial (Homo sapiens), Q9NXA8; AID 652115, 2013; inhibition, % at 15 µM; Purified SirT5, succinyl-peptide AMC, trypsin-coupled fluorescence; in the data active means inhibition above about 15%
# FN deposition inh: inhibitors of fibronectin matrix deposition, primary screen, AH1F cells, Alexa488-fibronectin fluorescence, plate reader | hit rate 0.086% among 350,000 | AH1F fibroblasts, overnight | inhibition, % at 12.6 µM;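 active means mean inhibition across replicates of 30% or more, regardless of how many single replicates reach that level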;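 further: positive control wells lacked labelled fibronectin entirely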
#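 Assay system: AH1F fibroblasts / Quantity: 10000 cells per well / Medium: DMEM plus 2% serum, read in PBS / Reagent: labelled fibronectin 24 nM / Dosing: single dose, pinned / Times: 1 h cell attachment, overnight exposure to compound and label / Signal: fluorescence, ex 485 nm, em 525 nm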
# E-sel inducer: E-selectin induction in HUVECs, primary screen, imaging, HUVEC, immunofluorescence imaging, single point; P16581; normalized: neutral wells 0, TNF-alpha wells 100; activation, % at 7.58 µM; hit rate 0.37% among 260,000; AID 686992, 2013;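 active means mean E-selectin-positive cell signal at least 10% of the positive control, reached in at least 60% of replicates, without over 20% cell loss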
# Target sequence (P16581 whole entry, looked up): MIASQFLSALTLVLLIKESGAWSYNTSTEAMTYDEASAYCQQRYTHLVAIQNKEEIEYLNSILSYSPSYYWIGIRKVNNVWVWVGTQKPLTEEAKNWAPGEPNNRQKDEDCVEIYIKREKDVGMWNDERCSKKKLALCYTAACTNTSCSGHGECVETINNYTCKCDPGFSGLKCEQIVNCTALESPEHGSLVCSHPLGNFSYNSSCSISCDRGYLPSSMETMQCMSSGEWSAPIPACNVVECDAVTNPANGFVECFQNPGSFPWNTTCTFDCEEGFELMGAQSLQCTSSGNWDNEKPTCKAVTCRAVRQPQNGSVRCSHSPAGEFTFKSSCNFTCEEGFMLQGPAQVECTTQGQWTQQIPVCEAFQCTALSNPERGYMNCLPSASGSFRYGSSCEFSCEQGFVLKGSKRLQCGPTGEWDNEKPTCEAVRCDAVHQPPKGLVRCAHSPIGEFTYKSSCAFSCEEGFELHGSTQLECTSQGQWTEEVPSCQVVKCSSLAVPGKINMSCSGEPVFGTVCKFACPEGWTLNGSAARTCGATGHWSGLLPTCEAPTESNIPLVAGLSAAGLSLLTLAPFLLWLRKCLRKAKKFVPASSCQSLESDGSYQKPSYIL
#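 Test system – human umbilical vein endothelial cells (HUVEC), E-selectin induction · Input – 3,000 HUVEC seeded per well · Buffer or medium – EGM-2, gelatin · Compound dosing – single-point compound dose · Detection – immunofluorescence imaging · Measure – percent E-selectin-positive cells · Controls – TNF-alpha high, DMSO low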
# Ecoli rRNA inh: reduced GFP signal of wild-type E. coli, primary screen, bacterial rRNA inhibitor project, GFP/RFP fluorescence, OD600, single point; GFP signal change (wild-type ribosome), % (no concentration beside the values); E. coli WT GFP vs humanized-ribosome RFP mutants, 24 h; active compounds read low; DMSO median 0, no signal -100; hit rate 1.6% among 350,000;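 active means significant combined selectivity score with lowered wild-type GFP, culture density cut under 30%, mutant RFP and density less affected; inactive means any of these conditions unmet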
# * hit, by the source's call; . = not tested or not shown; ! = a repeat was not active.
SMILES,FGF22 binding,Statin myotox sup,SIRT5 block,FN deposition inh,E-sel inducer,Ecoli rRNA inh
CCC(=O)N1CC(=O)N2[C@@H](CO)[C@@H](c3ccc(-c4ccccc4F)cc3)[C@@H]2C1,.,.,-0.8,.,0.0,4.9
C[C@@H]1CN([C@@H](C)CO)C(=O)c2cc(NC(=O)CCCCCC(=O)Nc3ccccc3N)ccc2O[C@@H]1CN(C)C(=O)Nc1ccc(C(F)(F)F)cc1,0.0,68.2*,9.2,-8.1,0.3,-8.9
CS(=O)(=O)N1CCN(c2ccccc2NC(=S)NC(=O)c2cccs2)CC1,43.4*,.,0.4,5.9,.,5.7
Cc1nn2c(NCCN3CCOCC3)c3c(nc2c1-c1ccccc1)CCCC3,0.0,.,-2.8,11.4,0.3,-34.2*
CCCNC(=O)c1ccccc1NC(=O)c1ccccc1N(C)S(C)(=O)=O,.,103.1*,.,.,.,.
C[C@@H]1CCCCO[C@H](CN(C)C(=O)Nc2ccc(C(F)(F)F)cc2)[C@@H](C)CN([C@@H](C)CO)C(=O)c2cc(NS(=O)(=O)c3ccc(F)cc3)ccc2O1,-0.1,.,18.4*,3.9,.,1.6
COc1ccc(NC(=O)N(C)C[C@H]2Oc3ccc(NC(=O)C4CC4)cc3C(=O)N([C@H](C)CO)C[C@H]2C)cc1,-0.3,-4.0,-3.0,.,1.5,5.9
CCCC#Cc1ccc([C@H]2[C@H]3CN(C(=O)Cc4cccnc4)CC(=O)N3[C@H]2CO)cc1,.,.,21.8*,.,0.2,-0.3
C[C@H](NC(=O)C[C@@H]1CC[C@@H]2[C@H](COC[C@@H](O)CN2C(=O)Nc2cccc(F)c2)O1)c1ccccc1,-0.1,-17.0,2.1,-1.6,0.0,-17.3
CC1CC2(CCCC2)Nc2ccc(F)cc21 (centres undefined),-0.3,-8.5,-2.1,0.9,-0.1,7.0
Cc1ccc(S(=O)(=O)Nc2ccc3c(c2)C(=O)N([C@@H](C)CO)C[C@H](C)[C@H](CN(C)C(=O)CCC(F)(F)F)OCCCC[C@H](C)O3)cc1,.,.,17.2*,-5.3,.,1.4
N#CCC(=O)c1ccccc1Oc1ccc(Cl)cc1,43.7*,.,0.2,4.8,0.2,4.3
O=C(O)Cc1ccc(NC(=O)Nc2ccc(Br)cc2)cc1,0.2,.,8.9,8.6,.,-19.6
Cc1ccc(S(=O)(=O)N(C)C[C@@H]2OCc3ccccc3-c3c(n(C)c4ccccc34)C(=O)N([C@H](C)CO)C[C@@H]2C)cc1,-0.4,14.9,18.4*!,-3.9,-5.1,10.9
CC(C)(CO)N=Cc1c(O)[nH]c2ccccc12,.,4.9,.,.,.,.
CCCC(=O)Nc1sc(-c2ccccc2)c(-c2ccccc2)c1C(=O)O,-0.2,-8.1,3.7,-1.6,.,-43.2
NC(=O)CSc1nnc(SCc2ccc(F)cc2)s1,0.2,-6.0,-6.3,1.3,27.2*,11.2
CC(=O)Nc1cccc(NC(=O)CSc2n[nH]c(-c3ccccc3)n2)c1,1.2,-15.4,2.3,0.1,.,.
CCOc1ccc(S(=O)(=O)N(C)c2ccc(OCC(=O)Nc3ccc4[nH]c(=O)[nH]c4c3)cc2)cc1,.,-8.9,-0.5,.,.,-31.6*
O=C(Nc1ccccc1)N1CC(=O)N2[C@H](CO)[C@H](c3ccc(C#CC4CCCCC4)cc3)[C@@H]2C1,.,.,0.8,-16.1,0.2,1.4
CNC[C@H]1Oc2ccc(NC(C)=O)cc2C(=O)N(C)C[C@H]1C,.,.,.,-4.4,.,0.5
CCOc1c(Cl)cc(CNCC(C)C)cc1OC,.,27.7,.,-4.6,.,.
COc1cc(C)c(Cl)cc1S(=O)(=O)N1CCCC1,0.3,.,-3.9,-3.8,.,1.2
Cc1cc(C)n2nc(SCC(=O)N3CCC(C(=O)O)CC3)nc2n1,44.3*,.,.,0.1,0.0,.
CCOc1ccc(OCC)c(S(=O)(=O)N2CCOCC2)c1,0.0,8.1,2.9,2.4,-3.0,1.6
SMILES,FGF22 binding,Statin myotox sup,SIRT5 block,FN deposition inh,E-sel inducer,Ecoli rRNA inh
Cc1ccnc(NC(=O)c2ccc(Cl)cc2Cl)n1,43.1*,.,-8.4,-6.7,7.1,7.2
Cc1ccc(OCCC(=O)OCC(=O)NCc2ccccc2)cc1,0.4,.,-1.8,-3.5,1.7,9.1
CC(NC(=O)Nc1ccccc1O)(C(F)(F)F)C(F)(F)F,.,90.9*,.,.,.,.
COc1ccc(-c2cc(C(=O)OCc3ccccn3)c3ccccc3n2)cc1,-0.4,1.3,-1.8,-9.9,.,-34.0*
Cc1ccc(Nc2n[nH]c(=S)s2)cc1,-0.1,-7.5,0.5,-4.6,0.2,-15.9
O=C(Cn1[nH]c(=O)c2ccccc2c1=O)OCC(=O)c1ccc(F)c(F)c1,-0.3,-14.0,-3.0,0.8,0.2,6.1
C[C@@H]1CN([C@H](C)CO)C(=O)c2cc(NC(=O)c3ccncc3)ccc2O[C@@H](C)CCCCO[C@@H]1CN(C)S(=O)(=O)c1ccc(Cl)cc1,-0.5,.,13.0,0.5,.,-0.7
COc1cc(O)c(C(=O)O)c(CCc2ccccc2)c1,-0.1,13.6,0.0,6.0,0.1,-8.9
CCOC(=O)c1cc2c(=Cc3ccc(N(C)C)cc3)c3ccccc3n2[n+]1C,-0.1,.,0.4,5.2,138.7*,-53.3
CC=Cc1ccc2n(c1=O)C[C@@H]1[C@@H](CO)[C@H](C(=O)NCC3CC3)[C@H]2N1CCC(F)(F)F (mixture of isomers),-0.3,-2.3,-3.9,.,0.3,1.5
COc1ccc2c(Cl)c(C(=O)NN3CCN(C)CC3)sc2c1,43.8*,2.5,-3.7,8.7,-0.3,-11.9
